Source: PubChem
Most compounds without a hit are left out; they make up all but 3% or so of the library.
S100A4 MyoIIA – inhibitors of S100A4-myosin IIA peptide binding, primary screen, biochemical, fluorescence polarization, TAMRA-MyoIIA peptide; inhibition, % at 10.7 µM; hit rate 0.14% among 360,000;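 active = mean inhibition of at least 70% across replicates, with every replicate also reaching that level; inconclusive = mean inhibition reaches 70% but some replicates fall short; inactive = mean inhibition below 70%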
Target sequence (P26447 whole entry, looked up): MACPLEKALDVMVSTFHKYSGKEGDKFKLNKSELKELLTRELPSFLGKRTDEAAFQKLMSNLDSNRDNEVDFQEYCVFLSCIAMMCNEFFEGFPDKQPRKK
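Material: S100A4 monomer protein | Medium: HEPES pH 7.2 with CaCl2, KCl, NaCl, DTT, Triton | Reagent: Labelled myosin peptide probe, 5 nM | Doses: One dose per compound | Times: 5 min incubation before reading | Benchmarks: Neutral control DMSO, positive control TFP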
Cneo AK release – Cryptococcus neoformans cell lysis inducers, primary screen, AK release luminescence, single concentration; C. neoformans lysis, adenylate kinase release luminescence, 4 h; normalised: neutral wells 0, clomiphene wells 100; lysis activity, % at 15 µM; hit rate 0.2% among 360,000; AID 651654, 2012;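 active = mean lysis activity across replicates of at least 80%, whatever share of replicates individually reach that level; inactive = mean lysis activity below 80%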
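Material: C. neoformans cells; Schedule: 4 h static compound exposure, 37 °C, read 1 h post-reagent; Measured by: adenylate kinase release luminescence; Read-out: signal increase indicating cell lysis; Controls: Clomiphene as positive lysis control.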
C2C12 statin – suppressors of statin myotoxicity in C2C12 myotubes, primary screen, cell-based, single point, plate reader | rescue of ATP level, % at 7.49 µM | C2C12 myotubes + simvastatin, ATP luminescence, 48 h; scaled: DMSO 0, geranylgeraniol control 100 | AID 602340, 2012 | hit rate 0.78% among 330,000;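 active = mean ATP rescue above about 67%, or every replicate alone reaching that limit, limit read from the data, passing the limit was not always enough; inconclusive = no clear call, values can overlap the other calls; inactive = mean under the limit and some replicate under it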;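 also: myotubes were challenged with 10 µM simvastatin during compound exposure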
PGC1a acetyl inh – inhibitors of PGC1a acetylation signal, primary screen, cell-based, U2OS, AlphaScreen, inhibitor mode; AlphaScreen anti-acetyl-lysine; with virally co-expressed GCN5 acetyltransferase; inhibition, % at 15.6 µM; hit rate 0.17% among 350,000; AID 651687, 2012;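 active = every replicate shows inhibition of at least 40%; inconclusive = mean inhibition at least 40% but some replicate below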
rRNA inh HTS – reduced GFP signal of wild-type E. coli, primary screen, bacterial rRNA inhibitor project, GFP/RFP fluorescence, OD600, single point; E. coli WT GFP vs humanized-ribosome RFP mutants, 24 h; hits give low values; DMSO median 0, no signal -100; GFP signal change (wild-type ribosome), % (no concentration beside the values); hit rate 1.6% among 350,000;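 active = significant combined selectivity score with lowered wild-type GFP, culture density cut under 30%, mutant RFP and density less affected; inactive = any of these conditions unmet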
SIRT5 block – SIRT5 desuccinylase inhibitors, primary screen, biochemical, fluorescence imaging, single point, set 5. AID 652115, 2013. NAD-dependent protein deacylase sirtuin-5, mitochondrial (Homo sapiens), Q9NXA8. Purified SirT5, succinyl-peptide AMC, trypsin-coupled fluorescence. hit rate 1.1% among 330,000. inhibition, % at 15 µM; in the data active = inhibition above about 15%; inconclusive = no clear call, values can overlap the other calls
Target sequence (Q9NXA8 whole entry, looked up): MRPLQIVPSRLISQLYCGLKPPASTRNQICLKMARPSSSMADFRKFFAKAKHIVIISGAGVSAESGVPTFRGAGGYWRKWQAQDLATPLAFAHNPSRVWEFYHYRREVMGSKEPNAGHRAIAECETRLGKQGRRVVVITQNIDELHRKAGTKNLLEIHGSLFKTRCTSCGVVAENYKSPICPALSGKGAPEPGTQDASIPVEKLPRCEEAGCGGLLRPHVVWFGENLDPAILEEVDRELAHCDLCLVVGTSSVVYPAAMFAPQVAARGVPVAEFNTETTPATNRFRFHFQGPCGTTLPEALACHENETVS
Of the large screens only hits and unclear results are named; the others gave an inactive call.

CCC(=O)N[C@@H]1CC[C@H](CCNC(=O)Nc2ccc(C(F)(F)F)cc2)O[C@H]1CO	S100A4 MyoIIA 92.3 (no result: PGC1a acetyl inh)
CCc1nnc(NS(=O)(=O)c2ccc(NC(=S)NC(=O)/C=C/c3ccc(C(C)C)cc3)cc2)s1	none (no result: S100A4 MyoIIA, Cneo AK release, rRNA inh HTS, SIRT5 block)
Cc1cccc(-c2n[nH]c(=S)n2/N=C/c2cccs2)c1	rRNA inh HTS -22 (no result: C2C12 statin)
CCOC(=O)N1CCN(c2nc(SC)nc3sc4c(c23)CC(C)(C)OC4)CC1	none (no result: S100A4 MyoIIA, rRNA inh HTS, SIRT5 block)
CO[C@H]1CC[C@@H]2CCOc3c(C#N)cccc3C(=O)N(C)C[C@@H](OC)[C@@H](C)C(=O)N(C)C[C@H]1O2	none (no result: PGC1a acetyl inh)
Cc1ccc(S(=O)(=O)N[C@H]2CC[C@H](CCNC(=O)CN3CCOCC3)O[C@H]2CO)cc1	none
Cn1cnc(CCNC(=O)C[C@@H]2CC[C@@H]3[C@H](COC[C@@H](O)CN3C(=O)C3CC3)O2)c1	none
CCS(=O)(=O)N1CC2(CN(C)[C@H](CO)c3c2c2ccc(OC)cc2n3C)C1	none (no result: Cneo AK release, C2C12 statin)
CCCCCC1CC(CC(=O)Nc2ccc([N+](=O)[O-])cc2)C(=O)O1 (stereo not drawn)	none (no result: Cneo AK release, C2C12 statin, PGC1a acetyl inh)
Cc1noc(C)c1S(=O)(=O)Nc1ccc2c(c1)C(=O)N([C@@H](C)CO)C[C@@H](C)[C@H](CN(C)Cc1ccc(C(F)(F)F)cc1)OCCCC[C@H](C)O2	none (no result: C2C12 statin)
Cc1cc(NC(=O)CSc2sc3c(O)cc(=O)[nH]c3c2C#N)ccc1Br	none (no result: Cneo AK release, PGC1a acetyl inh)
CN(C)c1cccc(C(=O)OCC(=O)N2CCc3ccccc3C2)c1	rRNA inh HTS -30 (no result: Cneo AK release, C2C12 statin, SIRT5 block)
COC(=O)C1=C(C)OC(N)=C(C#N)C1C1CCCCC1 (stereo not drawn)	rRNA inh HTS -21
CCCC(=O)Nc1ccc2c(c1)OC[C@@H](C)N(Cc1ccccn1)C[C@H](C)[C@@H](OC)CN(C)C2=O	none
Cc1noc(C)c1NC(=O)N(C)C[C@H]1OCCCC[C@@H](C)Oc2ccc(NS(=O)(=O)c3ccccc3)cc2C(=O)N([C@H](C)CO)C[C@H]1C	none (no result: C2C12 statin)
CS(=O)(=O)N1C[C@@H]2C(c3ccc(Br)cc3)[C@H](C1)N2CC(F)(F)F (stereo partly drawn)	none (no result: S100A4 MyoIIA, Cneo AK release, C2C12 statin, PGC1a acetyl inh, SIRT5 block)
CN1C(=O)c2cc(NC(=O)c3cccc(F)c3)ccc2OC[C@@H]2O[C@H](CC(=O)O)CC[C@@H]21	none (no result: S100A4 MyoIIA, SIRT5 block)
Cc1cc(C)cc(NC(=O)c2ccc(CSc3nnc(C)s3)cc2)c1	C2C12 statin 122 (no result: S100A4 MyoIIA, rRNA inh HTS, SIRT5 block)
O=C(C[C@H]1C[C@@H]2c3cc(NC(=O)Nc4ccc(C(F)(F)F)cc4)ccc3O[C@@H]2[C@@H](CO)O1)NCc1ccc2c(c1)OCO2	SIRT5 block 25
C[C@H]1c2cccc(O)c2C(O)=C2C(=O)[C@]3(O)C(O)=C(C(N)=O)C(=O)[C@@H](N(C)C)C3[C@@H](O)C21 (stereo partly drawn)	none (no result: rRNA inh HTS)
O=C(C[C@@H]1C[C@H]2c3cc(NC(=O)C4CCC4)ccc3O[C@H]2[C@H](CO)O1)NCc1ccccc1	none
COc1ccc(C2(C)CC(C)(C)Nc3ccccc32)cc1 (stereo not drawn)	rRNA inh HTS -29
CO[C@H]1CN(C)C(=O)c2ccc(NS(C)(=O)=O)cc2OC[C@H](C)N(C(=O)C2CCCC2)C[C@@H]1C	none (no result: PGC1a acetyl inh)
C[C@H](CO)N1C[C@H](C)[C@@H](CN(C)S(C)(=O)=O)Oc2ccc(NS(=O)(=O)c3ccc(Cl)cc3)cc2C1=O	none (no result: S100A4 MyoIIA, Cneo AK release, C2C12 statin, SIRT5 block)
COc1ccc(C2CC(c3c(O)cc(C)oc3=O)=NCCS2)c(OC)c1 (stereo not drawn)	C2C12 statin 117 (no result: rRNA inh HTS, SIRT5 block)
O=C(Nc1ccccc1F)N1CC(=O)N2[C@H](CO)[C@@H](c3ccc(-c4cccnc4)cc3)[C@H]2C1	none (no result: Cneo AK release, C2C12 statin)
CN(C(=O)c1cccc(NC(=O)Cc2ccc(NC(=O)C3CCN(C(=O)C4CCCCC4)CC3)cc2)c1)C1CCCCC1	SIRT5 block 25 (no result: PGC1a acetyl inh)
COc1ccc(C#Cc2ccc([C@@H]3[C@@H](CO)N4CCCCN(S(=O)(=O)c5cn(C)cn5)C[C@@H]34)cc2)cc1	none
Cn1c(=O)c([N+](=O)[O-])c(NCc2ccccc2Cl)c2ccccc21	rRNA inh HTS -29.0 (no result: Cneo AK release, C2C12 statin)
CCS(=O)(=O)N1CCN(c2ccccc2F)CC1	none (no result: S100A4 MyoIIA, rRNA inh HTS, SIRT5 block)
COc1ccc(S(=O)(=O)N(C)c2ccccc2)c2cccnc12	none
Cc1cc(-c2n[nH]c(=S)n2/N=C/C(Cl)=C/c2ccccc2)n[nH]1	none (no result: S100A4 MyoIIA, C2C12 statin, rRNA inh HTS, SIRT5 block)
Cc1ccc(S(=O)(=O)N(C)C[C@@H]2Oc3ccc(NC(=O)Cc4cn(C)c5ccccc45)cc3C(=O)N([C@@H](C)CO)C[C@H]2C)cc1	none
Cc1oc(-c2ccccc2Cl)nc1CSCC(=O)O	S100A4 MyoIIA 186
C[C@H]1CN([C@@H](C)CO)C(=O)c2cccc(NC(=O)c3nc4ccccc4s3)c2O[C@H]1CN(C)Cc1ccc(C(F)(F)F)cc1	SIRT5 block 27.0
CCOc1ccc(C(=O)Oc2cc(C)[nH]c(=O)c2[N+](=O)[O-])cc1	C2C12 statin 126.8 (no result: SIRT5 block)
CC1CN(S(=O)(=O)c2cccc(C(=O)N(C)C3CCN(C)CC3)c2)CC(C)O1 (stereo not drawn)	none (no result: rRNA inh HTS)
CCCC(=O)Nc1ccc2c(c1)C(=O)N(C)C[C@H](OC)[C@H](C)CN(Cc1ccncc1)[C@@H](C)CO2	none (no result: S100A4 MyoIIA, Cneo AK release, SIRT5 block)
O/N=C/c1ccc2cccc(OCc3ccccc3)c2n1	rRNA inh HTS -29
O=S1(=O)Nc2c(ccc3cccnc23)-c2ccccc21	C2C12 statin 109.1 (no result: S100A4 MyoIIA, rRNA inh HTS, SIRT5 block)
O=C(C[C@@H]1C[C@H]2c3cc(NC(=O)Nc4ccc(C(F)(F)F)cc4)ccc3O[C@H]2[C@H](CO)O1)NCc1ccc2c(c1)OCO2	SIRT5 block 27
O=C(c1ccccc1)N1CC(=O)N2[C@H](CO)[C@H](c3ccc(C#Cc4ccccc4)cc3)[C@H]2C1	none (no result: Cneo AK release, C2C12 statin)
CCC1C(c2ccccc2)N(C)C(c2ccccc2)CC1(O)c1ccccc1 (stereo not drawn)	none (no result: Cneo AK release, C2C12 statin, PGC1a acetyl inh)
CN(C)c1ccc(/C(=N\O)C(F)(F)F)cc1	rRNA inh HTS -30.9
O=C(Cc1ccncc1)NCC[C@H]1CC[C@H](NC(=O)C2CCC2)[C@@H](CO)O1	none
C/C=C/c1ccc([C@H]2[C@@H](CO)N(C(=O)CC)[C@@H]2CN(C)C(=O)NC(C)C)cc1	SIRT5 block 18 (no result: Cneo AK release, C2C12 statin, PGC1a acetyl inh)
CCN(CC)CCN(C(=O)c1ccc2ccccc2c1)c1nc2cc3c(cc2s1)OCO3	none (no result: PGC1a acetyl inh)
CCCC(=O)Nc1ccc(NC(=S)NC(=O)c2ccccc2[N+](=O)[O-])cc1	none (no result: Cneo AK release, C2C12 statin, PGC1a acetyl inh, rRNA inh HTS, SIRT5 block)
CCOC(=O)/C(C#N)=C/c1cc2ccccc2nc1N1CCCCC1	SIRT5 block 111.9 (no result: Cneo AK release, C2C12 statin, PGC1a acetyl inh)
COc1ccccc1CNc1cncnc1	rRNA inh HTS -23 (no result: PGC1a acetyl inh)
COc1ccc([C@H]2N[C@]3(CCCN(Cc4ccc(C)cc4)C3=O)[C@H]3C(=O)N(C)C(=O)[C@@H]23)cc1	SIRT5 block 39
